# Results as given in ChEMBL document CHEMBL1152304, “Alteration of the bis-tetrahydrofuran core stereochemistries in asimicin can affect the cytotoxicity” (J Med Chem, 2008).
# pIC50: −log10 of the molar value.
# How the values were obtained:
# L1210 [1] = experiment: Cytotoxicity against mouse L1210 cells at 3.75 ug by disk diffusion assay; assay type: functional
# Summary of the method: (§1)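 15 µL of sample dried overnight on 6.5 mm filter disk. Disk placed near edge of 60 mm dish of cells plated in soft agar, incubated 7-10 days. Zone of inhibition measured from disk edge to start of normal-sized colony formation, disk diameter taken as 200 units. Overly toxic samples diluted 1:4 or 1:10 and retested.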
# MC-38 [2] = experiment: Cytotoxicity against mouse Colon 38 cells at 3.75 ug by disk diffusion assay; assay type: functional; summary of the method: as §1
# L1210 [3] = experiment: Cytotoxicity against mouse L1210 cells at 60 ug by disk diffusion assay; assay type: functional; summary of the method: as §1
# [4] = Inhibition of bovine heart mitochondrial complex1 activity; design: species or system Bos taurus
# Summary of the method: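 Bovine heart submitochondrial particles, 15 µg/mL, in 0.25 M sucrose, 1 mM MgCl2, 50 mM phosphate pH 7.5. Inhibitor added at various concentrations and equilibrated 5 min. Reaction started with 150 µM NADH and followed spectrophotometrically at 340 nm. IC50 derived.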
# [5] = Cytotoxicity against human CFU-GM cells at 3.75 ug by disk diffusion assay; assay type: functional; summary of the method: as §1
# [6] = Cytotoxicity against human H125M cells at 15 ug by disk diffusion assay; assay type: functional; summary of the method: as §1
# L1210 [7] = experiment: Cytotoxicity against mouse L1210 cells at 15 ug by disk diffusion assay; assay type: functional; summary of the method: as §1
# [8] = Cytotoxicity against human CFU-GM cells at 60 ug by disk diffusion assay; assay type: functional; summary of the method: as §1
# MC-38 [9] = experiment: Cytotoxicity against mouse Colon 38 cells at 0.94 ug by disk diffusion assay; assay type: functional; summary of the method: as §1
# CCRF-CEM = experiment: Cytotoxicity against human CEM cells at 15 ug by disk diffusion assay; assay type: functional; summary of the method: as §1
# HCT-116 [10] = experiment: Cytotoxicity against human HCT116 cells; assay type: functional, cell-based
# MC-38 [11] = experiment: Cytotoxicity against mouse Colon 38 cells at 15 ug by disk diffusion assay; assay type: functional; summary of the method: as §1
# L1210 [12] = experiment: Cytotoxicity against mouse L1210 cells at 0.94 ug by disk diffusion assay; assay type: functional; summary of the method: as §1
# [13] = Cytotoxicity against human CFU-GM cells at 0.94 ug by disk diffusion assay; assay type: functional; summary of the method: as §1
# HCT-116 [14] = experiment: Cytotoxicity against human HCT116 cells at 15 ug by disk diffusion assay; assay type: functional; summary of the method: as §1
# [15] = Cytotoxicity against human CFU-GM cells at 15 ug by disk diffusion assay; assay type: functional; summary of the method: as §1
# MC-38 [16] = experiment: Cytotoxicity against mouse Colon 38 cells at 60 ug by disk diffusion assay; assay type: functional; summary of the method: as §1
smiles,measurement,setting,value
CCCCCCCCCC[C@@H](O)[C@H]1CC[C@@H]([C@@H]2CC[C@H]([C@H](O)CCCCCCCCCC[C@@H](O)CC3=C[C@H](C)OC3=O)O2)O1,inhibition zone (IZ),L1210 [1],150 Zone units
same,inhibition zone (IZ),MC-38 [2],750 Zone units
same,inhibition zone (IZ),L1210 [3],450 Zone units
same,pIC50,[4],8.12
same,inhibition zone (IZ),[5],500 Zone units
same,inhibition zone (IZ),[6],350 Zone units
same,inhibition zone (IZ),L1210 [7],100 Zone units
same,inhibition zone (IZ),[8],650 Zone units
same,inhibition zone (IZ),MC-38 [9],550 Zone units
same,inhibition zone (IZ),CCRF-CEM,0 Zone units
same,pIC50,HCT-116 [10],7.74
same,inhibition zone (IZ),MC-38 [11],800 Zone units
same,inhibition zone (IZ),L1210 [12],150 Zone units
same,inhibition zone (IZ),[13],450 Zone units
same,inhibition zone (IZ),HCT-116 [14],500 Zone units
same,inhibition zone (IZ),[15],300 Zone units
same,inhibition zone (IZ),MC-38 [16],800 Zone units
CCCCCCC[C@H](O)CC[C@H](O)[C@H]1CC[C@H]([C@H]2CC[C@H]([C@@H](O)CCCCCCCCCC[C@@H](O)CC3=C[C@H](C)OC3=O)O2)O1,inhibition zone (IZ),L1210 [1],400 Zone units
same,inhibition zone (IZ),MC-38 [2],850 Zone units
same,inhibition zone (IZ),L1210 [3],600 Zone units
same,inhibition zone (IZ),[5],450 Zone units
same,inhibition zone (IZ),[6],550 Zone units
same,inhibition zone (IZ),L1210 [7],300 Zone units
same,inhibition zone (IZ),[8],750 Zone units
same,inhibition zone (IZ),MC-38 [9],750 Zone units
same,inhibition zone (IZ),CCRF-CEM,150 Zone units
same,inhibition zone (IZ),MC-38 [11],900 Zone units
same,inhibition zone (IZ),L1210 [12],100 Zone units
same,inhibition zone (IZ),[13],450 Zone units
same,inhibition zone (IZ),HCT-116 [14],600 Zone units
same,inhibition zone (IZ),[15],300 Zone units
same,inhibition zone (IZ),MC-38 [16],>1000 Zone units
CCCCCCCCCC[C@H](O)[C@H]1CC[C@@H]([C@@H]2CC[C@H]([C@@H](O)CCCCCCCCCC[C@@H](O)CC3=C[C@H](C)OC3=O)O2)O1,inhibition zone (IZ),L1210 [1],250 Zone units
same,inhibition zone (IZ),MC-38 [2],800 Zone units
same,inhibition zone (IZ),L1210 [3],650 Zone units
same,pIC50,[4],8.30
same,inhibition zone (IZ),[5],600 Zone units
same,inhibition zone (IZ),[6],400 Zone units
same,inhibition zone (IZ),L1210 [7],200 Zone units
same,inhibition zone (IZ),[8],700 Zone units
same,inhibition zone (IZ),MC-38 [9],700 Zone units
same,inhibition zone (IZ),CCRF-CEM,0 Zone units
same,pIC50,HCT-116 [10],9.16
same,inhibition zone (IZ),MC-38 [11],900 Zone units
same,inhibition zone (IZ),L1210 [12],100 Zone units
same,inhibition zone (IZ),[13],550 Zone units
same,inhibition zone (IZ),HCT-116 [14],550 Zone units
same,inhibition zone (IZ),[15],250 Zone units
same,inhibition zone (IZ),MC-38 [16],800 Zone units
CCCCCCC[C@H](O)CC[C@H](O)[C@H]1CC[C@H]([C@H]2CC[C@H]([C@H](O)CCCCCCCCCC[C@@H](O)CC3=C[C@H](C)OC3=O)O2)O1,inhibition zone (IZ),L1210 [1],350 Zone units
same,inhibition zone (IZ),MC-38 [2],750 Zone units
same,inhibition zone (IZ),L1210 [3],700 Zone units
same,inhibition zone (IZ),[5],550 Zone units
same,inhibition zone (IZ),[6],100 Zone units
same,inhibition zone (IZ),L1210 [7],250 Zone units
same,inhibition zone (IZ),[8],700 Zone units
same,inhibition zone (IZ),MC-38 [9],600 Zone units
same,inhibition zone (IZ),CCRF-CEM,0 Zone units
same,inhibition zone (IZ),MC-38 [11],950 Zone units
same,inhibition zone (IZ),L1210 [12],150 Zone units
same,inhibition zone (IZ),[13],500 Zone units
same,inhibition zone (IZ),HCT-116 [14],600 Zone units
same,inhibition zone (IZ),[15],400 Zone units
same,inhibition zone (IZ),MC-38 [16],900 Zone units
CCCCCCCCCC[C@H](O)[C@H]1CC[C@H]([C@H]2CC[C@H]([C@@H](O)CCCCCCCCCC[C@@H](O)CC3=C[C@H](C)OC3=O)O2)O1,inhibition zone (IZ),L1210 [1],400 Zone units
same,inhibition zone (IZ),MC-38 [2],800 Zone units
same,inhibition zone (IZ),L1210 [3],800 Zone units
same,pIC50,[4],8.05
same,inhibition zone (IZ),[6],450 Zone units
same,inhibition zone (IZ),L1210 [7],150 Zone units
same,inhibition zone (IZ),MC-38 [9],700 Zone units
same,inhibition zone (IZ),CCRF-CEM,150 Zone units
same,pIC50,HCT-116 [10],9.35
same,inhibition zone (IZ),MC-38 [11],800 Zone units
same,inhibition zone (IZ),L1210 [12],100 Zone units
same,inhibition zone (IZ),HCT-116 [14],600 Zone units
same,inhibition zone (IZ),MC-38 [16],800 Zone units
CCCCCCCCCC[C@@H](O)[C@H]1CC[C@@H]([C@H]2CC[C@H]([C@H](O)CCC[C@H](O)CCCCCCCC3=C[C@H](C)OC3=O)O2)O1 [TRILOBIN],inhibition zone (IZ),L1210 [1],200 Zone units
same,inhibition zone (IZ),MC-38 [2],800 Zone units
same,inhibition zone (IZ),L1210 [3],850 Zone units
same,inhibition zone (IZ),[5],500 Zone units
same,inhibition zone (IZ),[6],350 Zone units
same,inhibition zone (IZ),L1210 [7],200 Zone units
same,inhibition zone (IZ),[8],550 Zone units
same,inhibition zone (IZ),MC-38 [9],600 Zone units
same,inhibition zone (IZ),CCRF-CEM,100 Zone units
same,inhibition zone (IZ),MC-38 [11],800 Zone units
same,inhibition zone (IZ),L1210 [12],100 Zone units
same,inhibition zone (IZ),[13],400 Zone units
same,inhibition zone (IZ),HCT-116 [14],450 Zone units
same,inhibition zone (IZ),[15],350 Zone units
same,inhibition zone (IZ),MC-38 [16],950 Zone units
CCCCCCCCCC[C@H](O)[C@H]1CC[C@@H]([C@@H]2CC[C@H]([C@H](O)CCCCCCCCCC[C@@H](O)CC3=C[C@H](C)OC3=O)O2)O1 [rolliniastatin-1],inhibition zone (IZ),L1210 [1],250 Zone units
same,inhibition zone (IZ),MC-38 [2],800 Zone units
same,inhibition zone (IZ),L1210 [3],600 Zone units
same,pIC50,[4],8.52
same,inhibition zone (IZ),[5],400 Zone units
same,inhibition zone (IZ),[6],600 Zone units
same,inhibition zone (IZ),L1210 [7],200 Zone units
same,inhibition zone (IZ),[8],750 Zone units
same,inhibition zone (IZ),MC-38 [9],700 Zone units
same,inhibition zone (IZ),CCRF-CEM,0 Zone units
same,pIC50,HCT-116 [10],9.66
same,inhibition zone (IZ),MC-38 [11],1000 Zone units
same,inhibition zone (IZ),L1210 [12],100 Zone units
same,inhibition zone (IZ),[13],400 Zone units
same,inhibition zone (IZ),HCT-116 [14],600 Zone units
same,inhibition zone (IZ),[15],350 Zone units
same,inhibition zone (IZ),MC-38 [16],900 Zone units
